Reference: ChEMBL document CHEMBL4196177, “Synthesis, Evaluation, and Structure-Activity Relationship Study of Lanosterol Derivatives To Reverse Mutant-Crystallin-Induced Protein Aggregation” (J Med Chem, 2018)
Active and inactive are the calls of the source. The calls are words filed in the database; no cut-off is given here.

Experiments:
Assay type in all cases: cell-based
[1] = tested on: T1, Alpha-crystallin B chain (Homo sapiens), P02511 [R120G]; assay: Inhibition of alpha-crystallin B R120G mutant (unknown origin)-induced intracellular protein aggregation expressed in human HeLa cells at 4 uM incubated for 6 to 8 hrs by fluorescence microscopy relative to untreated control
T1 sequence (whole entry): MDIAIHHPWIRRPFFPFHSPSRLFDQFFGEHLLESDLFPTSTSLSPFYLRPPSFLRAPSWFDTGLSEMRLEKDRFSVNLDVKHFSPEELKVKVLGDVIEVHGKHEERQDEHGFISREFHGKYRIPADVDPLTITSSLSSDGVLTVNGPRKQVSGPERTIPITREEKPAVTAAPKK
Method in brief: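 Cells were transfected with mutant crystallin constructs using Lipofectamine 2000 and cultured for 16 h until the overexpressed mutants formed aggregates. Compounds were then added to the culture medium and incubated for 6~8 h. Aggregate dissolution was scored by fluorescence microscopy. For αB R120G, % inhibition at 0.4 and 4 µM was calculated against DMSO-treated cells; values are mean ± error.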

[2] = tested on: T2, Alpha-crystallin A chain (Homo sapiens), P02489 [Y118D]; assay: Inhibition of alpha-crystallin A Y118D mutant (unknown origin)-induced intracellular protein aggregation expressed in human HeLa cells or HLE-B3 cells at 4 uM incubated for 6 to 8 hrs by fluorescence microscopy relative to untreated control
T2 sequence (whole entry): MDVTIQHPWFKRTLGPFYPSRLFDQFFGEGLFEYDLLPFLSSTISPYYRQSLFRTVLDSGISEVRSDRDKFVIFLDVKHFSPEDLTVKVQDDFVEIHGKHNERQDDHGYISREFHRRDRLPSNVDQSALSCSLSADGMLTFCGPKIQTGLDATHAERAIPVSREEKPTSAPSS
Method in brief: (§1)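 Cells were transfected with mutant crystallin and incubated 16 h to overexpress it and form aggregates. Compounds were then added to the medium for 6~8 h. Aggregates were scored by fluorescence microscopy, and percent inhibition was calculated against DMSO-treated cells.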

HeLa = assay: Toxicity in human HeLa cells transfected with peGFP-N1 assessed as reduction in cell viability of at 0.04 to 4 uM incubated for 12 hrs by CCK8 assay
[3] = Toxicity in human HLE-B3 cells transfected with peGFP-N1 assessed as reduction in cell viability of at 0.04 to 4 uM incubated for 12 hrs by CCK8 assay
[4] = tested on: T1, Alpha-crystallin B chain (Homo sapiens), P02511 [R120G]; assay: Inhibition of alpha-crystallin B R120G mutant (unknown origin)-induced cytotoxicity in human HeLa cells assessed as increase in cell viability at 0.04 to 4 uM incubated for 12 hrs by CCK8 assay
[5] = tested on: T1, Alpha-crystallin B chain (Homo sapiens), P02511 [R120G]; assay: Inhibition of alpha-crystallin B R120G mutant (unknown origin)-induced cytotoxicity in human HLE-B3 cells assessed as increase in cell viability at 0.04 to 4 uM incubated for 12 hrs by CCK8 assay
[6] = tested on: T3, Beta-crystallin B2 (Homo sapiens), P43320 [V187E]; assay: Inhibition of beta-crystallin B2 V187E mutant (unknown origin)-induced cytotoxicity in human HeLa cells assessed as increase in cell viability at 0.04 to 4 uM incubated for 12 hrs by CCK8 assay
T3 sequence (whole entry): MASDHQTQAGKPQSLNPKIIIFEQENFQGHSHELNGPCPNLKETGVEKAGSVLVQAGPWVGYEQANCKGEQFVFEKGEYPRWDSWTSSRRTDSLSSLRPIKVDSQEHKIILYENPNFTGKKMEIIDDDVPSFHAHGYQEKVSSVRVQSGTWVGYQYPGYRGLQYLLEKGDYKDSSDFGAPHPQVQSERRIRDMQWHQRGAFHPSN

[7] = tested on: T3, Beta-crystallin B2 (Homo sapiens), P43320 [V187E]; assay: Inhibition of beta-crystallin B2 V187E mutant (unknown origin)-induced cytotoxicity in human HLE-B3 cells assessed as increase in cell viability at 0.04 to 4 uM incubated for 12 hrs by CCK8 assay
[8] = tested on: T4, Gamma-crystallin C (Homo sapiens), P07315 [G129C]; assay: Inhibition of gamma-crystallin C G129C mutant (unknown origin)-induced cytotoxicity in human HeLa cells assessed as increase in cell viability at 0.04 to 4 uM incubated for 12 hrs by CCK8 assay
T4 sequence (whole entry): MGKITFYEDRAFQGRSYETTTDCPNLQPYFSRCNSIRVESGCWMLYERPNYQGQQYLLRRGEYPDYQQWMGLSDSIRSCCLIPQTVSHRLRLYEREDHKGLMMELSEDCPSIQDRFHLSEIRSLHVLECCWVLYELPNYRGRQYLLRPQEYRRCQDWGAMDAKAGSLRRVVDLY

[9] = tested on: T4, Gamma-crystallin C (Homo sapiens), P07315 [G129C]; assay: Inhibition of gamma-crystallin C G129C mutant (unknown origin)-induced cytotoxicity in human HLE-B3 cells assessed as increase in cell viability at 0.04 to 4 uM incubated for 12 hrs by CCK8 assay
[10] = tested on: T3, Beta-crystallin B2 (Homo sapiens), P43320 [V187E]; assay: Inhibition of beta-crystallin B2 V187E mutant (unknown origin)-induced intracellular protein aggregation expressed in human HeLa cells or HLE-B3 cells at 4 uM incubated for 6 to 8 hrs by fluorescence microscopy relative to untreated control; method in brief: as §1
[11] = tested on: T4, Gamma-crystallin C (Homo sapiens), P07315 [G129C]; assay: Inhibition of gamma-crystallin C G129C mutant (unknown origin)-induced intracellular protein aggregation expressed in human HeLa cells or HLE-B3 cells at 4 uM incubated for 6 to 8 hrs by fluorescence microscopy relative to untreated control; method in brief: as §1
[12] = tested on: T5, Gamma-crystallin D (Homo sapiens), P07320 [W43R]; assay: Inhibition of gamma-crystallin D W43R mutant (unknown origin)-induced intracellular protein aggregation expressed in human HeLa cells or HLE-B3 cells at 4 uM incubated for 6 to 8 hrs by fluorescence microscopy relative to untreated control; method in brief: as §1
T5 sequence (whole entry): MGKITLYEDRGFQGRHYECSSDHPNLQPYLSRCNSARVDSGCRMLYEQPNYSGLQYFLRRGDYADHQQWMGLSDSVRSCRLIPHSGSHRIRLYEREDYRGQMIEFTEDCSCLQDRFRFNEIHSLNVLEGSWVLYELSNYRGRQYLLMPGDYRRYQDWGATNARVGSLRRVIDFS

Compound: O=C(O)c1cc(O)c2c3nc4ccccc4oc-3cc(=O)c2n1
- inhibition [1]: inactive

Compound: N[C@@H](CCC(=O)N[C@@H](CS)C(=O)NCC(=O)O)C(=O)O
- inhibition [1]: inactive

Compound: O=C1O[C@H]([C@@H](O)CO)C([O-])=C1O.[Na+]
- inhibition [1]: inactive

Compound: O=C(O)COc1nn(Cc2ccccc2)c2ccccc12
- inhibition [1]: inactive

Compound: C[C@H](CCCC(C)(C)O)[C@H]1CC[C@H]2[C@@H]3CC=C4C[C@@H](O)CC[C@]4(C)[C@H]3CC[C@]12C
- inhibition [2]: Active
- Activity (HeLa): Toxic
- Activity [3]: Toxic
- inhibition [4]: inactive
- inhibition [5]: inactive
- inhibition [6]: inactive
- inhibition [7]: inactive
- inhibition [8]: inactive
- inhibition [9]: inactive

Compound: CC(C)=CCC[C@@H](C)[C@H]1CC[C@@]2(C)C3=C(CC[C@]12C)[C@@]1(C)CC[C@H](O)C(C)(C)[C@@H]1CC3
- inhibition [2]: Active
- inhibition [10]: Active
- inhibition [11]: Active
- inhibition [12]: Active
